# Rows were chosen to be rich in hits. Some 1.8% of all compounds tested hit in one or more screens of this group.
# C2C12 statin: suppressors of statin myotoxicity in C2C12 myotubes, primary screen, cell-based, single point, plate reader | 330,000 compounds, 0.78% hits | rescue of ATP level, % at 7.49 µM | C2C12 myotubes + simvastatin, ATP luminescence, 48 h; scaled: DMSO 0, geranylgeraniol control 100 | AID 602340, 2012;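 active = mean ATP rescue above about 67%, or every replicate alone reaching that limit, limit read from the data, passing the limit was not always enough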;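 also: myotubes were challenged with 10 µM simvastatin during compound exposure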
# Cneo AK release: Cryptococcus neoformans cell lysis inducers, primary screen, AK release luminescence, single concentration | C. neoformans lysis, adenylate kinase release luminescence, 4 h; normalised: neutral wells 0, clomiphene wells 100 | 360,000 compounds, 0.2% hits | lysis activity, % at 15 µM;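 active = mean lysis activity across replicates of at least 80%, whatever share of replicates individually reach that level; inactive = mean lysis activity below 80%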
#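 Material – log-phase Cryptococcus neoformans yeast cells · Input – 5 × 10^6 yeast cells/mL · Medium – fresh YPD growth medium · Doses – single compound concentration per well · Timing – static 4 h at 37 °C with compound, 1 h detection · Detection – adenylate kinase release luminescence · Read-out – signal increase indicating cell lysis · Control set – Clomiphene as positive lysis control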
# Efflux pump mplx: inhibitors of Candida efflux pumps in yeast, primary screen, S. cerevisiae, Nile Red, multiplex; S. cerevisiae Candida pump triplex; inhibition, % at 10 µM; 330,000 compounds, 0.44% hits;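 active = plate passing quality check with inhibition over a set limit, or well fluorescence over plate mean plus 4 SD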;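 also: Nile Red retained in pooled yeast measured as flow cytometry median fluorescence; 0% = buffer negative control and 100% = Enniatin B positive control; higher means more Nile Red kept so more efflux inhibition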
# Mot1-301 SUMO: yeast Mot1-301 growth rescue at high temperature, primary screen, SUMOylation pathway inhibitor project, S. cerevisiae, ATP luminescence, 38.5C. S. cerevisiae Mot1-301 growth rescue; percent above DMSO median, 100 means doubled. growth rescue, % at 18.8 µM. 320,000 compounds, 1% hits. AID 2716, 2010;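 active = every valid replicate shows activation above 250% relative to neutral control wells; inactive = the rest, any valid replicate at or below 250%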;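 also: OY570 slx delta 5 strain wells were the positive control but not used for scaling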
# Numbers without * were called inactive; x = no result given; + = active, no number.
SMILES,C2C12 statin,Cneo AK release,Efflux pump mplx,Mot1-301 SUMO
Cc1cccc2sc(NC(=O)[C@H](C)N3C(=O)C4CC=CCC4C3=O)nc12 (stereo not given in full),x,x,0,17
COc1cccc(S(=O)(=O)N2CCCCN3[C@H](C2)[C@@H](c2ccc(C#CCC(C)C)cc2)[C@@H]3CO)c1,-19,-1,x,x
O=C(NNC(=O)c1ccncc1)c1ccncc1,-3,0,0,2
CC(C)(C)n1nnnc1C(c1cccs1)N(Cc1ccccc1)Cc1cccnc1 (stereo not given),124*,-3,0,149
Cc1ccccc1N1C(N)=NC(N)=NC1(C)C,-5,50,0,-6
Clc1cccc(-c2ccc3ncnc(NCc4cccs4)c3c2)c1,-27,1,0,198
CC(C)CC#Cc1ccc2c(c1)O[C@@H](CN(C)C(=O)C1CCC1)[C@@H](C)CN([C@H](C)CO)S2(=O)=O,6,100*,x,x
C[C@@H]1CN([C@H](C)CO)C(=O)c2cc(NS(=O)(=O)c3cn(C)cn3)ccc2O[C@H]1CN(C)C(=O)Nc1cccc2ccccc12,7,100*,x,x
O=C(c1nc2nc(-c3ccccc3)cc(C(F)(F)F)n2n1)N1CCOCC1,x,7,0,x
COC(=O)CCN1CCC(c2cc(-c3cccc(C(F)(F)F)c3)n[nH]2)CC1,-12,4,0,320*
Oc1ccc(-c2ccccc2)cc1CN1CCCCCC1,6,-1,0,341*
CCCCn1nc2cc(C(=O)NCc3ccc(C(F)(F)F)cc3C(F)(F)F)ccc2c1OCC,83*,0,0,7
CCOC(=O)N1CCN(C(=O)c2ccc3c(=O)n(CCC4=CCCCC4)c(=S)[nH]c3c2)CC1,94*,-1,0,53
CC(C)NC(=O)Nc1ccc2c(c1)C(=O)N([C@@H](C)CO)C[C@@H](C)[C@@H](CN(C)C(=O)NC(C)C)OCCCC[C@@H](C)O2,x,113*,x,x
CC(C)NC(=O)Nc1ccc2c(c1)CC(=O)N([C@@H](C)CO)C[C@@H](C)[C@@H](CN(C)Cc1ccc(C(=O)O)cc1)O2,-2,-3,x,x
Cn1nccc1C(=O)Nn1cnnc1,118*,-1,0,374
Cn1nnc(NC(=O)CSc2ccc(Cl)cc2)n1,98*,1,0,2
COc1ccc(NC(=O)COC(=O)Cc2ccccc2[N+](=O)[O-])cc1OC,x,x,0,25
CC(C)N1CCC(N2CCN(Cc3ccc(Oc4ncccn4)cc3)CC2CCO)CC1 (stereo not given),x,-1,0,3
O=C(COC(=O)c1ccc([N+](=O)[O-])o1)Nc1ccc(Br)cc1F,6,-2,0,337*
O=c1[nH]nc(SCCS(=O)(=O)c2ccc(F)cc2)n1-c1ccc2c(c1)OCCO2,x,2,0,9
O=C(COC(=O)c1ccc(Br)o1)Nc1ncc(Cl)cc1Cl,x,x,0,-7
O=C(NNC(=O)c1ccncc1)Nc1ccc(N=Nc2ccccc2)cc1,100*,-7,x,x
CC(=O)CCCCn1cnc2c1c(=O)n(C)c(=O)n2C,x,x,0,18
Cc1ccc(-c2nn(-c3ccccc3)cc2CO)cc1,-4,-3,0,6
SMILES,C2C12 statin,Cneo AK release,Efflux pump mplx,Mot1-301 SUMO
COc1ccc(CNC(=O)/C=C/c2ccco2)cc1OC,13,1,0,23
OCC[C@H]1C[C@@H](O)[C@H](O)[C@@]2(Cc3ccccc3O2)O1,118*,2,0,-10
CCCCNS(=O)(=O)c1cccc(S(=O)(=O)N2CCCC2)c1,-1,-1,0,303*
C[C@H]1CN([C@@H](C)CO)C(=O)c2cc(-c3cncnc3)cnc2O[C@H]1CN(C)C(=O)c1ccccc1F,-14,90*,x,x
Cc1cc(C)cc(OCC(=O)OCC(=O)NC2CCCCCCC2)c1,16,0,0,8
CC(Oc1ccc(Cl)cc1Cl)C(=O)N(Cc1ccco1)C1CCS(=O)(=O)C1 (stereo not given),115*,1,0,-8
COCCCNC(=O)COc1ccc(S(=O)(=O)Nc2ccccc2)cc1,x,0,0,-11
CN(C)/C(=N\S(=O)(=O)c1ccc(F)cc1)c1ccccc1,-7,4,0,4
CC=Cc1ccc2n(c1=O)C[C@H]1[C@H](CO)[C@@H](C(=O)OC)N(Cc3ccccc3)[C@@H]21 (mixture of isomers),25,1,x,x

# Compound activity (PubChem)
